Eight compounds from PMC2574800 (Bioorganic & medicinal chemistry, 2008) can be followed below.

The structures appear in SMILES notation.

One assay has as its system K562 cells. Kind of assay: Flow cytometric analysis of cell cycle distribution. In kind it is cell-based, human. The conditions noted are these: 24 h, compound at its 24 h IC50, propidium iodide. Background: In flow cytometry, cells or beads pass a laser one at a time.
Assay [1] concerns L1210, FM3A, Molt/4 and CEM cells. In words: Cell growth inhibitory activity, range over the four cell lines. The class given is cell-based. As to conditions: for IC50: read-out: IC50-values range against the four cell lines. The method, boiled down: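 Cells incubated with test compound at 37 °C for two days (L1210, FM3A) or three days (Molt 4, CEM). Cell number counted with a Coulter counter. IC50 taken as the concentration giving 50% inhibition of proliferation, from dose–response curves. Mean ± SE of at least three independent experiments.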

The subject of assay [2] is murine leukemia L1210 cells. Kind of assay: Cell growth inhibitory activity, L1210. The class given is cell-based. As to conditions: Mus musculus, L1210, 48 h, read-out: IC50 (proliferation) L1210. Summed up:
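Murine leukaemia L1210 cells grown with varying concentrations of test compound at 37 °C for two days; cell number counted on a Coulter counter. IC50 is the concentration inhibiting cell proliferation by 50%, taken from dose–response curves. Mean ± SE of at least three independent experiments.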

The subject of assay [3] is murine mammary carcinoma FM3A cells. In words: Cell growth inhibitory activity, FM3A. In kind it is cell-based. The conditions noted are these: Mus musculus, 48 h, read-out: IC50 (proliferation) FM3A.
In assay [4] the test system is Bovine brain tubulin (colchicine site). Kind of assay: Inhibition of [3H]colchicine binding to tubulin. As to conditions: tubulin 1 μM, colchicine 5 μM, tested compound 1 μM.

Turning to `COc1ccc2c(N(C)C)c(C(=O)c3cc(OC)c(OC)c(OC)c3)oc2c1` [Compound 5i, (3-(Dimethylamino)-6-methoxybenzofuran-2-yl) (3,4,5-trimethoxyphenyl)methanone], in the assay on K562 cells, the “Effect on cell cycle distribution” value was “accumulation of cells in G2-M”. Further, the IC50 in assay [1] was in the range of 48 to 75 nM.

As for `COc1ccc2c(N)c(C(=O)c3cc(OC)c(OC)c(OC)c3)oc2c1` [Compound 5d, (3-Amino-6-methoxybenzofuran-2-yl)(3,4,5-trimethoxyphenyl)methanone], the “Effect on cell cycle distribution” value with K562 cells is “accumulate in late S phase”. In addition, the IC50 in assay [1] is 87 to 430 nM. On to `COc1ccc2c(N)c(C(=O)c3cc(OC)c(OC)c(OC)c3)n(C)c2c1` [Compound 4a], for which the IC50 in assay [2] is 69 ± 37 nM; in assay [3] it was 97 ± 3 nM.

For the compound `COc1cc(C(=O)c2oc3cccc(OC)c3c2N)cc(OC)c1OC` [Compound 5b, (3-Amino-4-methoxybenzofuran-2-yl)(3,4,5-trimethoxyphenyl)methanone], in assay [1] (antiproliferative activity relative to 5d), the “Fold less active than 5d in the four cell lines” value is “over 10 fold”. On to `COc1ccc2c(NC(=O)CI)c(C(=O)c3cc(OC)c(OC)c(OC)c3)oc2c1` [Compound 5n, (3-iodoacetylamino-6-methoxybenzofuran-2-yl)(3,4,5-trimethoxyphenyl)methanone], for which the “Effect on cell cycle distribution” value in the assay with K562 cells is recorded as “greatest percentage increase in the percentage of cells in apoptotic cells (subG0-G1 peak)”.

Turning to `COc1ccc(/C=C\c2cc(OC)c(OC)c(OC)c2)cc1O` [CA-4 (1), combretastatin A-4], the IC50 in assay [2] amounted to 2.8 ± 1.1 nM. In addition, the “Colchicine binding % ± SD (inhibition of [3H]colchicine binding)” value in assay [4] is recorded as 86 ± 3%.

With `COc1ccc2c(N)c(C(=O)c3cc(OC)c(OC)c(OC)c3)[nH]c2c1` [Compound 3a], the IC50 worked out at 970 ± 24 nM in assay [2] and 1600 ± 30 nM in assay [3]. As for `COc1ccc2c(NC(=O)CCl)c(C(=O)c3cc(OC)c(OC)c(OC)c3)oc2c1` [Compound 5l, (3-chloroacetylamino-6-methoxybenzofuran-2-yl)(3,4,5-trimethoxyphenyl)methanone], the “Effect on cell cycle distribution” value with K562 cells was “accumulate in late S phase”.
